In ChEMBL document CHEMBL1131143, “Predictive models for GABAA/benzodiazepine receptor subtypes: studies of quantitative structure-activity relationships for imidazobenzodiazepines at five recombinant GABAA/benzodiazepine receptor subtypes [alphaxbeta3gamma2 (x = 1-3, 5, and 6)] via comparative molecular field analysis” (J Med Chem, 1998):

These molecules were tested against GABA-A receptor; alpha-6/beta-3/gamma-2 (Homo sapiens, UniProt P18507+P28472+Q16445) (assay: Binding affinity against Gamma-aminobutyric acid A receptor alpha-6-beta-3-gamma-2).
Sequence of GABA-A receptor; alpha-6/beta-3/gamma-2 (Q16445 whole entry, one chain of several): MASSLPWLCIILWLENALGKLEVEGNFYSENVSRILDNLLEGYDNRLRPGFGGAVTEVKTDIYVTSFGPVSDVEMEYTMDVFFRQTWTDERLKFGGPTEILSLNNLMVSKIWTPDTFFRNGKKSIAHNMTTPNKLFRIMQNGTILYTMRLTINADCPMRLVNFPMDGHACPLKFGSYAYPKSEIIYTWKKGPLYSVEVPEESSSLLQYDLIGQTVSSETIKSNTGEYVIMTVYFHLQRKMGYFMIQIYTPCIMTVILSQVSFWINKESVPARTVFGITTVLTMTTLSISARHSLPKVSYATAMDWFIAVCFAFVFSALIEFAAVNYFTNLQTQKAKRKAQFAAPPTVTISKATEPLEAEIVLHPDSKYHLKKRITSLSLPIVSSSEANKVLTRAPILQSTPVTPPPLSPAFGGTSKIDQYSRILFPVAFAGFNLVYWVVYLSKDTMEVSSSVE
Format: protein-complex assay
Outline: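 Cells scraped into PBS, spun at 3000g, resuspended in 10 mM KH₂PO₄/100 mM KCl pH 7.4. Nonspecific binding with 10⁻⁵ M diazepam; 1 h to equilibrium at 4 °C; filtration, ice-cold buffer wash, scintillation counting.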
Work on `C#Cc1ccc2c(c1)C(=O)N1CCC[C@H]1c1c(C(=O)OCC)ncn1-2` yielded a Ki of 0.126 µM. For `CN1Cc2c(C(=O)OC(C)(C)C)ncn2-c2ccc(C#C[Si](C)(C)C)cc2C1=O`, the Ki was 0.0586 µM. For `C#Cc1ccc2c(c1)C(=O)N1CCC[C@H]1c1c(-c3nc(C)no3)ncn1-2`, the Ki was 0.301 µM. In the case of `CN1Cc2c(C(=O)OC(C)(C)C)ncn2-c2ccc(C#CC[Si](C)(C)C)cc2C1=O`, the Ki is reported as 0.301 µM. `C#Cc1ccc2c(c1)C(=O)N1CC[C@H]1c1c(C(=O)OCC)ncn1-2` showed a Ki of 0.042 µM. `CC(=O)c1ncn2c1CN(C)C(=O)c1cc(Cl)ccc1-2` showed a Ki of 29.5 µM.

What follows are molecules tested against T1, GABA-A receptor; alpha-5/beta-3/gamma-2 (Homo sapiens, UniProt P18507+P28472+P31644) (assay: Binding affinity for Gamma-aminobutyric acid A receptor alpha-5-beta-3-gamma-2).
T1 sequence (P18507 whole entry): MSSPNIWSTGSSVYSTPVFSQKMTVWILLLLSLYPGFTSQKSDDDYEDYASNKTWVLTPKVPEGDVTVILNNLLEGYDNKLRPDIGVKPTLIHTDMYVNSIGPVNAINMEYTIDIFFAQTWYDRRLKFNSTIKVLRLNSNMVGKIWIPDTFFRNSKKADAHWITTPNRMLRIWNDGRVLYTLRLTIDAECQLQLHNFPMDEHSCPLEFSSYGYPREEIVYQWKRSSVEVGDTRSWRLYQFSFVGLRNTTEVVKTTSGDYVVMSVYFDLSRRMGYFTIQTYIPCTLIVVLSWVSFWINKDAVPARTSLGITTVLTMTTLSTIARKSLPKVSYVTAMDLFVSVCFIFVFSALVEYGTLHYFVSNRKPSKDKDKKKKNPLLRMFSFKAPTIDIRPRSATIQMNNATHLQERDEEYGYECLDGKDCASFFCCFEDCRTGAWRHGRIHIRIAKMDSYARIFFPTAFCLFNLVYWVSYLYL
T1 sequence (P28472 whole entry): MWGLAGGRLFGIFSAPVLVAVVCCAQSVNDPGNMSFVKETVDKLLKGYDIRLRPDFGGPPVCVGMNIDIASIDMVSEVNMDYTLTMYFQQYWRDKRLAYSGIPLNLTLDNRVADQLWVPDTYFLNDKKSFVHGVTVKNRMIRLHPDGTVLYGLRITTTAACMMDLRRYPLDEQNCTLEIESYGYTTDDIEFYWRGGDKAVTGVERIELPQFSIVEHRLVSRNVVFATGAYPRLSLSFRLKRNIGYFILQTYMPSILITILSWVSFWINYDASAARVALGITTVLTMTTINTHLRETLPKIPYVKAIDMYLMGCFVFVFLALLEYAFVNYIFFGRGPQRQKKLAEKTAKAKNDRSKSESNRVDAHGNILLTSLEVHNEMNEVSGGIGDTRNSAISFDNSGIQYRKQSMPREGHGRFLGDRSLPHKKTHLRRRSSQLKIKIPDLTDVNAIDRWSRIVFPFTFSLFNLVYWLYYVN
T1 sequence (P31644 whole entry): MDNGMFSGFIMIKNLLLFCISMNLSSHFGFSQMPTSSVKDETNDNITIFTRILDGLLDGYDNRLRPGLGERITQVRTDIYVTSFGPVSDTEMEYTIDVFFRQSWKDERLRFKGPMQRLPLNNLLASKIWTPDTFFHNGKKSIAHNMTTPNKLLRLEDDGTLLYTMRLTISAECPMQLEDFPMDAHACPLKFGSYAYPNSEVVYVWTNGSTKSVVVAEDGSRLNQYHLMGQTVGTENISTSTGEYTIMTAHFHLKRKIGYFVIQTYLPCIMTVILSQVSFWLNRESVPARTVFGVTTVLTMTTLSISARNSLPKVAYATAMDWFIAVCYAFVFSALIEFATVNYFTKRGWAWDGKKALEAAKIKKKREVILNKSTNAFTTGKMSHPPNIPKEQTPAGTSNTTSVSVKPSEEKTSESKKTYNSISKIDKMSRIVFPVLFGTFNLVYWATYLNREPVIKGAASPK
Format: protein-complex assay
`C#Cc1ccc2c(c1)C(=O)N1CCC[C@H]1c1c(C(=O)OCC)ncn1-2` gave a Ki of 0.0013 µM. `CN1Cc2c(C(=O)OC(C)(C)C)ncn2-c2ccc(C#C[Si](C)(C)C)cc2C1=O` showed a Ki of 0.00261 µM. In the case of `C#Cc1ccc2c(c1)C(=O)N1CCC[C@H]1c1c(-c3nc(C)no3)ncn1-2`, the Ki is reported as 0.0037 µM. With `CN1Cc2c(C(=O)OC(C)(C)C)ncn2-c2ccc(C#CC[Si](C)(C)C)cc2C1=O` the Ki was 0.023 µM. `C#Cc1ccc2c(c1)C(=O)N1CC[C@H]1c1c(C(=O)OCC)ncn1-2` was tested, and the Ki was 0.00037 µM. `CC(=O)c1ncn2c1CN(C)C(=O)c1cc(Cl)ccc1-2` gave a Ki of 2.61 µM.

Each molecule was assayed against T2, GABA-A receptor; alpha-3/beta-3/gamma-2 (Homo sapiens, UniProt P18507+P28472+P34903) (assay: Binding affinity against alpha-3-beta-3-gamma-2 GABAA/BzR receptor subtype.).
T2 sequence (P18507 whole entry): T1 sequence (P18507 whole entry)
T2 sequence (P28472 whole entry): T1 sequence (P28472 whole entry)
T2 sequence (P34903 whole entry): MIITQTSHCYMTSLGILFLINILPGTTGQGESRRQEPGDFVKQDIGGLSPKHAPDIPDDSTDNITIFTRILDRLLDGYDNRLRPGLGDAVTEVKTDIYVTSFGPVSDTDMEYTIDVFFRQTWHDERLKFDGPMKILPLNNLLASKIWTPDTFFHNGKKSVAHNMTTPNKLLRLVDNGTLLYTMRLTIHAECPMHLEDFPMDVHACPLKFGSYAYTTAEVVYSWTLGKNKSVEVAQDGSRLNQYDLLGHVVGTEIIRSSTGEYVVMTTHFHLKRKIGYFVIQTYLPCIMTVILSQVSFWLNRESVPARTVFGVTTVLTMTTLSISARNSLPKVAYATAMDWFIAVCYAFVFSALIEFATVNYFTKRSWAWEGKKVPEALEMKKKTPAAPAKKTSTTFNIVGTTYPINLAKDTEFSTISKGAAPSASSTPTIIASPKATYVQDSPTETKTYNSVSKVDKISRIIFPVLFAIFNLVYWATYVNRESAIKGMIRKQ
Format: protein-complex assay
In the case of `C#Cc1ccc2c(c1)C(=O)N1CCC[C@H]1c1c(C(=O)OCC)ncn1-2`, the Ki is reported as 0.027 µM. `CN1Cc2c(C(=O)OC(C)(C)C)ncn2-c2ccc(C#C[Si](C)(C)C)cc2C1=O` gave a Ki of 0.255 µM. `C#Cc1ccc2c(c1)C(=O)N1CCC[C@H]1c1c(-c3nc(C)no3)ncn1-2` was tested, and the Ki was 0.091 µM. `CN1Cc2c(C(=O)OC(C)(C)C)ncn2-c2ccc(C#CC[Si](C)(C)C)cc2C1=O` gave a Ki of 0.337 µM. `C#Cc1ccc2c(c1)C(=O)N1CC[C@H]1c1c(C(=O)OCC)ncn1-2` showed a Ki of 0.01 µM. `CC(=O)c1ncn2c1CN(C)C(=O)c1cc(Cl)ccc1-2` gave a Ki of 22.1 µM.

The molecules below were run against T3, GABA-A receptor; alpha-2/beta-3/gamma-2 (Homo sapiens, UniProt P18507+P28472+P47869) (assay: Binding affinity tested against alpha-2-beta-3-gamma-2 GABAA/BzR receptor subtype.).
T3 sequence (P18507 whole entry): T1 sequence (P18507 whole entry)
T3 sequence (P28472 whole entry): T1 sequence (P28472 whole entry)
T3 sequence (P47869 whole entry): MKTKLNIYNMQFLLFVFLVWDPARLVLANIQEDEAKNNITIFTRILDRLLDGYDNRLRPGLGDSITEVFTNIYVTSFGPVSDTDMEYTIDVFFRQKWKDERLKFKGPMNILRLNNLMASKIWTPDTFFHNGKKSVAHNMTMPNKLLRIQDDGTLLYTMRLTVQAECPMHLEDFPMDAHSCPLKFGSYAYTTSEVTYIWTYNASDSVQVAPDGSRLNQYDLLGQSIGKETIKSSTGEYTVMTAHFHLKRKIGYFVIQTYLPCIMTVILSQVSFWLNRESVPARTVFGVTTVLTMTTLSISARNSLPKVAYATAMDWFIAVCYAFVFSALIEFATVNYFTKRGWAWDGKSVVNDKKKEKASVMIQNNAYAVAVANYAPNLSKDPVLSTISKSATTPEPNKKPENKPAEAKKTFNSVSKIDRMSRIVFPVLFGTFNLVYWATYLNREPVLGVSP
Format: protein-complex assay
For `C#Cc1ccc2c(c1)C(=O)N1CCC[C@H]1c1c(C(=O)OCC)ncn1-2`, the Ki was 0.044 µM. `CN1Cc2c(C(=O)OC(C)(C)C)ncn2-c2ccc(C#C[Si](C)(C)C)cc2C1=O` gave a Ki of 0.143 µM. Molecule `C#Cc1ccc2c(c1)C(=O)N1CCC[C@H]1c1c(-c3nc(C)no3)ncn1-2` has a Ki of 0.07 µM. In the case of `CN1Cc2c(C(=O)OC(C)(C)C)ncn2-c2ccc(C#CC[Si](C)(C)C)cc2C1=O`, the Ki is reported as 0.387 µM. Work on `C#Cc1ccc2c(c1)C(=O)N1CC[C@H]1c1c(C(=O)OCC)ncn1-2` yielded a Ki of 0.012 µM. Molecule `CC(=O)c1ncn2c1CN(C)C(=O)c1cc(Cl)ccc1-2` has a Ki of 33.8 µM.

These molecules were tested against GABA-A receptor; alpha-1/beta-3/gamma-2 (Homo sapiens) (UniProt P14867+P18507+P28472) (assay: It is the ratio of Ki value for alpha-1-beta-3-gamma-2 to that of alpha-5-beta-3-gamma-2).
Format: protein-complex assay
For `C#Cc1ccc2c(c1)C(=O)N1CCC[C@H]1c1c(C(=O)OCC)ncn1-2`, the Ratio was 45. In the case of `CN1Cc2c(C(=O)OC(C)(C)C)ncn2-c2ccc(C#C[Si](C)(C)C)cc2C1=O`, the Ratio is reported as 75.5. `C#Cc1ccc2c(c1)C(=O)N1CCC[C@H]1c1c(-c3nc(C)no3)ncn1-2` gave a Ratio of 24. Molecule `CN1Cc2c(C(=O)OC(C)(C)C)ncn2-c2ccc(C#CC[Si](C)(C)C)cc2C1=O` has a Ratio of 12. With `C#Cc1ccc2c(c1)C(=O)N1CC[C@H]1c1c(C(=O)OCC)ncn1-2` the Ratio was 57. `CC(=O)c1ncn2c1CN(C)C(=O)c1cc(Cl)ccc1-2` showed a Ratio of 6.7.

What follows are molecules tested against T4, GABA-A receptor; alpha-1/beta-3/gamma-2 (Homo sapiens, UniProt P14867+P18507+P28472) (assay: Binding affinity against alpha-1-beta-3-gamma-2 GABAA/BzR receptor subtype.).
T4 sequence (P14867 whole entry): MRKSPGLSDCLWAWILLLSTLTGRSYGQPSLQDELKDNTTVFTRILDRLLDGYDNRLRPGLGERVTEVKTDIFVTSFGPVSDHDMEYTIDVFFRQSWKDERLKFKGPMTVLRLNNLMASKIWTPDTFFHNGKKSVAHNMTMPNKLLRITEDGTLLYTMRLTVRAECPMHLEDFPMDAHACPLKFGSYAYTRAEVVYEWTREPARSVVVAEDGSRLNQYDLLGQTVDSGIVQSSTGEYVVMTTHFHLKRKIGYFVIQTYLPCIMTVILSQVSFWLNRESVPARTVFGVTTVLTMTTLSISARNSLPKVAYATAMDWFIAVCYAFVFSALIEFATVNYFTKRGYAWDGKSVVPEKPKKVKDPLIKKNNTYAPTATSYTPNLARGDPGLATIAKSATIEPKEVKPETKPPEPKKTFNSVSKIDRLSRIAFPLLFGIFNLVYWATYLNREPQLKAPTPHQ
T4 sequence (P18507 whole entry): T1 sequence (P18507 whole entry)
T4 sequence (P28472 whole entry): T1 sequence (P28472 whole entry)
Format: protein-complex assay
Work on `C#Cc1ccc2c(c1)C(=O)N1CCC[C@H]1c1c(C(=O)OCC)ncn1-2` yielded a Ki of 0.059 µM. `CN1Cc2c(C(=O)OC(C)(C)C)ncn2-c2ccc(C#C[Si](C)(C)C)cc2C1=O` showed a Ki of 0.197 µM. Molecule `C#Cc1ccc2c(c1)C(=O)N1CCC[C@H]1c1c(-c3nc(C)no3)ncn1-2` has a Ki of 0.089 µM. `CN1Cc2c(C(=O)OC(C)(C)C)ncn2-c2ccc(C#CC[Si](C)(C)C)cc2C1=O` showed a Ki of 0.275 µM. In the case of `C#Cc1ccc2c(c1)C(=O)N1CC[C@H]1c1c(C(=O)OCC)ncn1-2`, the Ki is reported as 0.021 µM. `CC(=O)c1ncn2c1CN(C)C(=O)c1cc(Cl)ccc1-2` showed a Ki of 17.5 µM.
